For data set [1], the system named is Salmonella typhimurium TA1535. In words: Antimutagenicity assay against sodium azide. The data set is classed as cell-based. The method in brief: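 S. typhimurium TA1535 exposed at 37°C for 30 min to test compound (10 and 20 μM, or 5 and 10 μM for two compounds) and NaN3 (1 μg/plate). Pre-exposure adds NaN3 after the 30 min compound step; co-exposure combines all three together. Plated on minimal glucose agar; revertants counted after 48 h, triplicate. Mutant frequency = mutant colonies/viable colonies.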

The test system of data set [2] is Salmonella typhimurium TA1535. The data set is classed as cell-based. The conditions noted are these: NaN3 1 μg/plate alone, no bichalcophene. The method in brief:
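Overnight S. typhimurium TA1535 diluted 10−7, shaken 30 min at 37°C in phosphate buffer with NaN3 (1 μg/plate) plus test compound (10 and 20 μM, or 5 and 10 μM for two compounds) or NaN3 alone. Colonies counted on triplicate plates after 24 h and compared with untreated bacteria. ANOVA with Fisher's PLSD, P<0.05.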

For `[N-]=[N+]=[N-].[Na+]` [NaN3, sodium azide], the “NaN3 mutagenicity, revertant colonies/plate” value in data set [1] (NaN3 1 μg/plate alone, spontaneous 34.3 ± 4.0) is on record as 384.7 ± 14.7 (0) revertant colonies/plate. Also, the Mutant frequency in data set [1] (NaN3 alone, mutant colonies (Table 6)/viable colonies (Table 3)) is recorded as 10.43 (100). Further, in data set [2], the “Viability, % of control” value is 105 % of control and the “Viability, colonies/plate” value came out at 36.9 ± 4.3 colonies/plate.

Source of the values: PMC3573810 (Drug Design, Development and Therapy, 2013).
